Experimental data from ChEMBL document CHEMBL4265912, “Design, synthesis and identification of novel substituted 2-amino thiazole analogues as potential anti-inflammatory agents targeting 5-lipoxygenase” (Eur J Med Chem, 2018).

Tests used:
[1] = target: T1, Polyunsaturated fatty acid 5-lipoxygenase (Homo sapiens) (UniProt P09917); assay: Inhibition of recombinant human 5-LOX expressed in Escherichia coli BL21 at 10 uM using arachidonic acid as substrate by UV-vis spectrophotometric method relative to control
T1 sequence (whole entry): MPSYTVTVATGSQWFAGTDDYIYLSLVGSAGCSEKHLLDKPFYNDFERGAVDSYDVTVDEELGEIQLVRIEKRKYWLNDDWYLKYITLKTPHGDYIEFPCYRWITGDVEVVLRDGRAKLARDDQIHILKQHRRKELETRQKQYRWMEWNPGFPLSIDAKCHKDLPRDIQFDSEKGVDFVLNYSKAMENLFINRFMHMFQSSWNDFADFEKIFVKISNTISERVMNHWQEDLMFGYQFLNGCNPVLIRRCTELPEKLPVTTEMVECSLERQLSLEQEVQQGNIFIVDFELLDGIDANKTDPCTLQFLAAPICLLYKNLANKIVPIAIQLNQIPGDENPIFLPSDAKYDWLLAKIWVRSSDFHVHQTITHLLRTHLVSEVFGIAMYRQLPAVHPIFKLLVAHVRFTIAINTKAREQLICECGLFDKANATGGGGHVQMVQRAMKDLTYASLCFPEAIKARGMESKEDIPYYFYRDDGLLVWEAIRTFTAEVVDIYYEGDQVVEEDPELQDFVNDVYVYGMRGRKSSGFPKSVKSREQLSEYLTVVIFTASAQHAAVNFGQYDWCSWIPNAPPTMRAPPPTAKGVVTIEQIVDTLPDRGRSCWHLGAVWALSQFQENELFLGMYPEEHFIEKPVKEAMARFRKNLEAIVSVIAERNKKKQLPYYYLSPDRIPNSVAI
How it was run: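 Partially purified human 5-LOX, expressed in E. coli BL21 (IPTG induction, ammonium sulfate precipitation, 100000 × g supernatant). Buffer: 25 mM HEPES pH 7.3, EDTA, 10 mM CaCl2, 4 mM ATP; compound in 2% DMSO added at 4 °C; started with 30 μM AA. 5-HPETE read at 236 nm. Single point at 10 μM; IC50 from inhibition-versus-concentration curves; three repeats.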

[2] = Antioxidant activity assessed as DPPH radical scavenging activity at 20 uM measured after 30 mins; type: functional
How it was run: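 Test compound at 20 μM added to 0.1 mM DPPH in methanol, incubated 30 min at room temperature in dark; absorbance read at 517 nm; ascorbic acid reference; percent scavenging calculated; three repeats, mean ± SEM.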

[3] = target: T2, Polyunsaturated fatty acid 5-lipoxygenase (Homo sapiens, UniProt P09917); assay: Inhibition of recombinant human 5-LOX expressed in Escherichia coli BL21 using arachidonic acid as substrate by UV-vis spectrophotometric method
T2 sequence (P09917 whole entry): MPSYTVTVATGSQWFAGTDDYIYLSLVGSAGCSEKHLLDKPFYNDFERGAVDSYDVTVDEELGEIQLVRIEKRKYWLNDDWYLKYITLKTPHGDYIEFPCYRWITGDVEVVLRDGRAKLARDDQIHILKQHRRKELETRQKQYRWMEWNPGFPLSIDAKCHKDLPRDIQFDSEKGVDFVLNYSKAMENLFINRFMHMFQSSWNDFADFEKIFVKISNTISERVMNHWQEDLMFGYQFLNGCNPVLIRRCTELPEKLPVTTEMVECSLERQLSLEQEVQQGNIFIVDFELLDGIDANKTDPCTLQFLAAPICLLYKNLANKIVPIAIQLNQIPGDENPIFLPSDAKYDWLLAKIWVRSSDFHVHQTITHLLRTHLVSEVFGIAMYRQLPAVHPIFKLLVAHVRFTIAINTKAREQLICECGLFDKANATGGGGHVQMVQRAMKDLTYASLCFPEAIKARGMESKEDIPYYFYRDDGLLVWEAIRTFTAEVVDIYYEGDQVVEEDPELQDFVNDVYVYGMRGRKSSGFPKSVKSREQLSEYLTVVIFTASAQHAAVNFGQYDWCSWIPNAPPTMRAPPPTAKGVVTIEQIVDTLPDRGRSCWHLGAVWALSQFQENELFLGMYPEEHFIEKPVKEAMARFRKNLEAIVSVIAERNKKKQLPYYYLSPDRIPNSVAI
How it was run: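 Partially purified human 5-LOX, expressed in E. coli BL21 (IPTG induction, ammonium sulfate precipitation, 100000 × g supernatant). Buffer: 25 mM HEPES pH 7.3, EDTA, 10 mM CaCl2, 4 mM ATP; compound in 2% DMSO added at 4 °C; started with 30 μM AA.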

[4] = target: T1, Polyunsaturated fatty acid 5-lipoxygenase (Homo sapiens); assay: Inhibition of recombinant human 5-LOX pseudoperoxidase activity expressed in Escherichia coli BL21 assessed as compound redox activity by measuring decrease in 13(S)-HpODE product formation at 10 uM by UV-vis spectrophotometric method; design: scale not given: the % may be the effect or the level left
How it was run: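 Pseudoperoxidase: 10 μM inhibitor (1:1 to substrate) starts reaction in 50 mM potassium phosphate pH 7.4, 0.3 mM CaCl2, 0.1 mM EDTA, 200 μM ATP, 10 μM 13(S)-HPODE with 5-LOX; loss of hydroperoxide followed at 234 nm over 300 s, relative to control.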

[5] = compound: COc1ccc(-c2nc(N(c3ccccc3)c3ccccc3)sc2C(=O)c2ccccc2)cc1; assay: Competitive inhibition of recombinant human 5-LOX expressed in Escherichia coli BL21 assessed as Vmax for substrate at 5 uM using arachidonic acid as substrate by Lineweaver-Burk plot analysis (reference value: 0.39 +/- 0.02 nmol/min)
[6] = compound: COc1ccc(-c2nc(N(c3ccccc3)c3ccccc3)sc2C(=O)c2ccccc2)cc1; assay: Competitive inhibition of recombinant human 5-LOX expressed in Escherichia coli BL21 assessed as Vmax for substrate at 10 uM using arachidonic acid as substrate by Lineweaver-Burk plot analysis (reference value: 0.39 +/- 0.02 nmol/min)
[7] = compound: COc1ccc(-c2nc(N(c3ccccc3)c3ccccc3)sc2C(=O)c2ccccc2)cc1; assay: Competitive inhibition of recombinant human 5-LOX expressed in Escherichia coli BL21 assessed as Km for substrate at 5 uM using arachidonic acid as substrate by Lineweaver-Burk plot analysis (reference value: 0.42 +/- 0.15 microM)
[8] = compound: COc1ccc(-c2nc(N(c3ccccc3)c3ccccc3)sc2C(=O)c2ccccc2)cc1; assay: Competitive inhibition of recombinant human 5-LOX expressed in Escherichia coli BL21 assessed as Km for substrate at 10 uM using arachidonic acid as substrate by Lineweaver-Burk plot analysis (reference value: 0.42 +/- 0.15 microM)
[9] = compound: O=C(NC(=S)N1CCN(c2ccccc2)CC1)c1ccccc1; assay: Mixed non-competitive inhibition of recombinant human 5-LOX expressed in Escherichia coli BL21 assessed as Vmax for substrate at 5 uM using arachidonic acid as substrate by Lineweaver-Burk plot analysis (reference value: 0.48 +/- 0.02 nmol/min)
[10] = compound: O=C(NC(=S)N1CCN(c2ccccc2)CC1)c1ccccc1; assay: Mixed non-competitive inhibition of recombinant human 5-LOX expressed in Escherichia coli BL21 assessed as Vmax for substrate at 10 uM using arachidonic acid as substrate by Lineweaver-Burk plot analysis (reference value: 0.48 +/- 0.02 nmol/min)
[11] = compound: O=C(NC(=S)N1CCN(c2ccccc2)CC1)c1ccccc1; assay: Mixed non-competitive inhibition of recombinant human 5-LOX expressed in Escherichia coli BL21 assessed as Km for substrate at 5 uM using arachidonic acid as substrate by Lineweaver-Burk plot analysis (reference value: 0.7761 +/- 0.22 microM)
[12] = compound: O=C(NC(=S)N1CCN(c2ccccc2)CC1)c1ccccc1; assay: Mixed non-competitive inhibition of recombinant human 5-LOX expressed in Escherichia coli BL21 assessed as Km for substrate at 10 uM using arachidonic acid as substrate by Lineweaver-Burk plot analysis (reference value: 0.7761 +/- 0.22 microM)

Molecule | inhibition [1] [%] | Activity [2] [%] | other results
O=C(c1ccccc1)c1sc(N2CCCC2)nc1-c1ccccc1 | 75.3 | -2.9 | 
COc1ccc(C(=O)NC(=S)N(c2ccccc2)c2ccccc2)cc1 | 19.2 | 8.1 | 
O=C(c1ccccc1)c1sc(N2CCOCC2)nc1-c1ccccc1 | 85.3 | 9.5 | IC50 [3]: 2300 nM; Activity [4]: 2.1%
O=C(NC(=S)N1CCOCC1)c1ccccc1 | 79.4 | 19.1 | 
COc1ccc(C(=O)NC(=S)N2CCCCC2)cc1 | 86 | 21.8 | IC50 [3]: 3300 nM
CN(C(=S)NC(=O)c1ccccc1)c1ccccc1 | 78.7 | 13.2 | 
O=C(c1ccccc1)c1sc(N2CCN(c3ccccc3)CC2)nc1-c1ccc([N+](=O)[O-])cc1 | 67.8 | 8.2 | 
CC(c1cc2ccccc2s1)N(O)C(N)=O (configuration not stated) |  | 17.8 | 
CN(Cc1ccccc1)c1nc(-c2ccccc2)c(C(=O)c2ccccc2)s1 | 53.1 | 3.6 | 
O=C(c1ccccc1)c1sc(N2CCOCC2)nc1-c1ccc(F)cc1 | 50.2 | -0.8 | 
O=C(NC(=S)N1CCCCC1)c1ccc(F)cc1 | 80.7 | 5.9 | IC50 [3]: 3800 nM
COc1ccc(C(=O)NC(=S)N2CCN(c3ccccc3)CC2)cc1 | 36.8 | 3.7 | 
O=C(c1ccccc1)c1sc(N(c2ccccc2)c2ccccc2)nc1-c1ccccc1 | 48.6 | -4.7 | 
COc1ccc(C(=O)NC(=S)N(C)Cc2ccccc2)cc1 | 26.5 | 7.4 | 
O=C(NC(=S)N(c1ccccc1)c1ccccc1)c1ccccc1 | 73.3 | 11.3 | 
O=C(c1ccccc1)c1sc(N(c2ccccc2)c2ccccc2)nc1-c1ccc([N+](=O)[O-])cc1 | 79.6 | -2.8 | 
O=C(c1ccccc1)c1sc(N2CCN(c3ccccc3)CC2)nc1-c1ccccc1 | 38.3 | -0.7 | 

Molecule | inhibition [1] [%] | Activity [2] [%] | other results
CN(Cc1ccccc1)C(=S)NC(=O)c1ccccc1 | 80.7 | 18.4 | 
O=C(NC(=S)N1CCOCC1)c1ccc(F)cc1 | 29.5 | 9.1 | 
COc1ccc(-c2nc(N(C)Cc3ccccc3)sc2C(=O)c2ccccc2)cc1 | 17.7 | -1.9 | 
O=C(NC(=S)N1CCCCC1)c1ccccc1 | 56.8 | 23.7 | 
COc1ccc(C(=O)NC(=S)N2CCOCC2)cc1 | 68.3 | 3.9 | 
O=C(c1ccccc1)c1sc(N2CCCCC2)nc1-c1ccccc1 | 85.2 | 8.5 | IC50 [3]: 3100 nM; Activity [4]: 0.6%
O=C(NC(=S)N1CCCC1)c1ccccc1 | 24.5 | 25.6 | 
COc1ccc(-c2nc(N3CCN(c4ccccc4)CC3)sc2C(=O)c2ccccc2)cc1 | 53.1 | 7.8 | 
CN(c1ccccc1)c1nc(-c2ccccc2)c(C(=O)c2ccccc2)s1 | 67.8 | 4.6 | 
O=C1O[C@H]([C@@H](O)CO)C(O)=C1O |  | 84.1 | 
COc1ccc(-c2nc(N(c3ccccc3)c3ccccc3)sc2C(=O)c2ccccc2)cc1 | 92.8 | 11.8 | IC50 [3]: 900 nM; Activity [4]: 29.4%
O=C(NC(=S)N1CCN(c2ccccc2)CC1)c1ccc(F)cc1 | 23.6 | 6.3 | 
O=C(NC(=S)N1CCN(c2ccccc2)CC1)c1ccccc1 | 91.3 | 24.1 | IC50 [3]: 1400 nM; Activity [4]: -46.2%
COc1ccc(-c2nc(N3CCCCC3)sc2C(=O)c2ccccc2)cc1 | 62 | 9.6 | 
O=C(NC(=S)N(c1ccccc1)c1ccccc1)c1ccc([N+](=O)[O-])cc1 | 30.9 | 4.7 | 
O=C(NC(=S)N1CCN(c2ccccc2)CC1)c1ccc([N+](=O)[O-])cc1 | 76.6 | 20.3 | 
Polyunsaturated fatty acid 5-lipoxygenase (Homo sapiens), P09917 (protein) MPSYTVTVATGSQWFAGTDDYIYLSLVGSAGCSEKHLLDKPFYNDFERGAVDSYDVTVDEELGEIQLVRIEKRKYWLNDDWYLKYITLKTPHGDYIEFPCYRWITGDVEVVLRDGRAKLARDDQIHILKQHRRKELETRQKQYRWMEWNPGFPLSIDAKCHKDLPRDIQFDSEKGVDFVLNYSKAMENLFINRFMHMFQSSWNDFADFEKIFVKISNTISERVMNHWQEDLMFGYQFLNGCNPVLIRRCTELPEKLPVTTEMVECSLERQLSLEQEVQQGNIFIVDFELLDGIDANKTDPCTLQFLAAPICLLYKNLANKIVPIAIQLNQIPGDENPIFLPSDAKYDWLLAKIWVRSSDFHVHQTITHLLRTHLVSEVFGIAMYRQLPAVHPIFKLLVAHVRFTIAINTKAREQLICECGLFDKANATGGGGHVQMVQRAMKDLTYASLCFPEAIKARGMESKEDIPYYFYRDDGLLVWEAIRTFTAEVVDIYYEGDQVVEEDPELQDFVNDVYVYGMRGRKSSGFPKSVKSREQLSEYLTVVIFTASAQHAAVNFGQYDWCSWIPNAPPTMRAPPPTAKGVVTIEQIVDTLPDRGRSCWHLGAVWALSQFQENELFLGMYPEEHFIEKPVKEAMARFRKNLEAIVSVIAERNKKKQLPYYYLSPDRIPNSVAI |  |  | Vmax [5]: 0.38 nmol/min; Vmax [6]: 0.38 nmol/min; Km [7]: 0.99 µM; Km [8]: 1.51 µM; Vmax [9]: 0.4 nmol/min; Vmax [10]: 0.34 nmol/min; Km [11]: 0.79 µM; Km [12]: 0.767 µM
